Data published in ChEMBL document CHEMBL5149991 (J Med Chem, 2021).

Experiments:
Histamine H3 receptor = Histamine H3 receptor (Homo sapiens, UniProt Q9Y5N1); experiment: Displacement of [3H]UR-PI294 from human histamine H3 receptor stably expressed in baculovirus infected Sf9 cell membrane co-expressing G-alphai2 and G-beta1gamma2 incubated for 60 mins by scintillation counting analysis; format: cell membranes
In short: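 hH3R + Gαi2 + Gβ1γ2 expressed in Sf9 membranes. […] Mean ± SEM from N independent experiments in triplicate.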

D(2) dopamine receptor = D(2) dopamine receptor (Homo sapiens, UniProt P14416); experiment: Displacement of [3H]N-methylspiperone from human D2 long receptor stably expressed in HEK293T cells co-expressing luciferase and CEK incubated for 140 mins by radioligand competition binding based assay; format: cell-based
D(1B) dopamine receptor = D(1B) dopamine receptor (Homo sapiens, UniProt P21918); experiment: Displacement of [3H]SCH23390 from human D5 receptor stably expressed in HEK293T cells co-expressing luciferase and CEK incubated for 60 mins by scintillation counting analysis; format: cell-based
[1] = target: T1, Muscarinic acetylcholine receptor M2 (Homo sapiens, UniProt P08172); experiment: Displacement of [3H]N-methylscopolamine from human muscarinic acetylcholine M2 receptor stably expressed in CHO cells by radioligand competition binding based analysis; format: cell-based
T1 sequence (P08172 whole entry): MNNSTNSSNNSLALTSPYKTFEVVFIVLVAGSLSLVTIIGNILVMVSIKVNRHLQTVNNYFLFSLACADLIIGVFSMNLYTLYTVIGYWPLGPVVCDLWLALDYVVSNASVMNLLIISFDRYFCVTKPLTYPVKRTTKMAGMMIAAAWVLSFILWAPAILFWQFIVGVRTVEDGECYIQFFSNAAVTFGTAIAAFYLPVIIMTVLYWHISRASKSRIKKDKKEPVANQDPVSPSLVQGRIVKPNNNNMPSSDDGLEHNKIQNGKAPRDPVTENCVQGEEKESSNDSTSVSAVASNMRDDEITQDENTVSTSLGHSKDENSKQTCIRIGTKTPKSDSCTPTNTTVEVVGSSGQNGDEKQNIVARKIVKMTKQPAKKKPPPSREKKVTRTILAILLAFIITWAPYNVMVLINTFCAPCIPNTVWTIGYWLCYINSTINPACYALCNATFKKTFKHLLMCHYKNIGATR
In short: (§1)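 Whole CHO cells stably expressing hM1–hM5, competed against [3H]N-methylscopolamine. Kd/applied concentrations in nM: M1 0.17/0.2, M2 0.10/0.2, M3 0.12/0.2, M4 0.052/0.1, M5 0.20/0.3.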

[2] = target: T2, Muscarinic acetylcholine receptor M4 (Homo sapiens, UniProt P08173); experiment: Displacement of [3H]N-methylscopolamine from human muscarinic acetylcholine M4 receptor stably expressed in CHO cells by radioligand competition binding based analysis; format: cell-based; in short: as §1
T2 sequence (P08173 whole entry): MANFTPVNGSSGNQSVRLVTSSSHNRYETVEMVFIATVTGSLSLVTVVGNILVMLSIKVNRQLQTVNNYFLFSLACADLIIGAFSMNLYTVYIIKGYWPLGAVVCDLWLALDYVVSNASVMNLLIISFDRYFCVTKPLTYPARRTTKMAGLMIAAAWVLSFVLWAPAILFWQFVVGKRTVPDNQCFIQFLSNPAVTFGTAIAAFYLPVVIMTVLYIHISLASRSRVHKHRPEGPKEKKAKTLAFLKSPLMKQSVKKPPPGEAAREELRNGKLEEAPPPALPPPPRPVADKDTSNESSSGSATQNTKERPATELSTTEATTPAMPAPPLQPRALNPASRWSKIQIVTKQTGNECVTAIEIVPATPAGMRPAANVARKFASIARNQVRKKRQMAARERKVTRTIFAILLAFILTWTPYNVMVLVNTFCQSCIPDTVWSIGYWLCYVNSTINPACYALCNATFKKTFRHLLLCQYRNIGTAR

[3] = target: T3, Alpha-1A adrenergic receptor (Homo sapiens, UniProt P35348); experiment: Displacement of [3H]prazosin from human alpha-1A adrenergic receptor stably expressed in HEK293T cell membrane incubated for 2 hrs by scintillation counting analysis; format: cell membranes
T3 sequence (P35348 whole entry): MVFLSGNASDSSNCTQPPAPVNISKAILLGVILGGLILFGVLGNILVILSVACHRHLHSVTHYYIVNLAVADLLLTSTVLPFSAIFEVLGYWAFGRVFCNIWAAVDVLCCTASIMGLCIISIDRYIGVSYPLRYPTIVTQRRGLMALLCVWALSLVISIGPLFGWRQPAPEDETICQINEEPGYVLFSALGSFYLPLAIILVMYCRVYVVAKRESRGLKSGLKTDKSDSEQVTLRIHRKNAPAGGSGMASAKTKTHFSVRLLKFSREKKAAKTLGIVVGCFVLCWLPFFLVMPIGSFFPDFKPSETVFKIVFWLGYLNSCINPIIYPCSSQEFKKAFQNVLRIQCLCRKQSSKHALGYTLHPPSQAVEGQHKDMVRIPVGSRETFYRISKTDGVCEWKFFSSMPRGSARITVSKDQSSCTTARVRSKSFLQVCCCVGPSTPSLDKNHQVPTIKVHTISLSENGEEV

[4] = target: T4, 5-hydroxytryptamine receptor 1A (Homo sapiens, UniProt P08908); experiment: Displacement of […] from human 5HT1A stably expressed in HEK293T cell membrane incubated for 2 hrs by scintillation counting analysis; format: cell membranes
T4 sequence (P08908 whole entry): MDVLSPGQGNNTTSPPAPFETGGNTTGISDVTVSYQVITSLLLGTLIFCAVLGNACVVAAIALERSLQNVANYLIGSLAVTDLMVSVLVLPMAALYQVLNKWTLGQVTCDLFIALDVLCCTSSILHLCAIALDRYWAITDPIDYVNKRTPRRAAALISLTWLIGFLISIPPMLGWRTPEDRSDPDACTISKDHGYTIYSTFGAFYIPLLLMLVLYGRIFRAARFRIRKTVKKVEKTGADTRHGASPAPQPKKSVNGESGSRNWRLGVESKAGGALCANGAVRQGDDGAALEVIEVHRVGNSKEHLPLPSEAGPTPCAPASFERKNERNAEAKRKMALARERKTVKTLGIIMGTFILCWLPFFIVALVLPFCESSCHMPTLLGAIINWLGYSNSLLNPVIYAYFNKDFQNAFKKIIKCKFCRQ

Sequence of Histamine H3 receptor (Q9Y5N1 whole entry): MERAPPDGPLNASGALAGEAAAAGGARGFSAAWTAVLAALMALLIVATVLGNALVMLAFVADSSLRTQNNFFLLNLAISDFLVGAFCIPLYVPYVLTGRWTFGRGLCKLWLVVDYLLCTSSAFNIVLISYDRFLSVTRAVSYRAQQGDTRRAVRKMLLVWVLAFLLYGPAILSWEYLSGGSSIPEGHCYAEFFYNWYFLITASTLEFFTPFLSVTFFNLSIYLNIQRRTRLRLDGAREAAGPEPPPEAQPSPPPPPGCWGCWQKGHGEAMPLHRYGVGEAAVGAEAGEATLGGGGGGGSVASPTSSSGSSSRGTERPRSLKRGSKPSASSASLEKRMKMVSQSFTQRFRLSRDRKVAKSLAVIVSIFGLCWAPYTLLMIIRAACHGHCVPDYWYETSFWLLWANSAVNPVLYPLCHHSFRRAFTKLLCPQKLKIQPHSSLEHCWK
Sequence of D(1B) dopamine receptor (P21918 whole entry): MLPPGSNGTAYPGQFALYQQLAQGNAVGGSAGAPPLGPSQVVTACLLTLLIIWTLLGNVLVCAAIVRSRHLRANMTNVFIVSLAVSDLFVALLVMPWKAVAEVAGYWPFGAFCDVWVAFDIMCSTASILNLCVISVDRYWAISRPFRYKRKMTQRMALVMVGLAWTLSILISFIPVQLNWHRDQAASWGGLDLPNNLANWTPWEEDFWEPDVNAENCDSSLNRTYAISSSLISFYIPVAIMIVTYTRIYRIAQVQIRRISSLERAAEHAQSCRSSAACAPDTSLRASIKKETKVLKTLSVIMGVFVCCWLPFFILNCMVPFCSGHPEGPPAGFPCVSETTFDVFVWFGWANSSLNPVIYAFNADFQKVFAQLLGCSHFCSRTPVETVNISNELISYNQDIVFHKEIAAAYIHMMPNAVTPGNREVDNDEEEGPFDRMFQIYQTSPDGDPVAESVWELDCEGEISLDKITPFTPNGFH
Sequence of D(2) dopamine receptor (P14416 whole entry): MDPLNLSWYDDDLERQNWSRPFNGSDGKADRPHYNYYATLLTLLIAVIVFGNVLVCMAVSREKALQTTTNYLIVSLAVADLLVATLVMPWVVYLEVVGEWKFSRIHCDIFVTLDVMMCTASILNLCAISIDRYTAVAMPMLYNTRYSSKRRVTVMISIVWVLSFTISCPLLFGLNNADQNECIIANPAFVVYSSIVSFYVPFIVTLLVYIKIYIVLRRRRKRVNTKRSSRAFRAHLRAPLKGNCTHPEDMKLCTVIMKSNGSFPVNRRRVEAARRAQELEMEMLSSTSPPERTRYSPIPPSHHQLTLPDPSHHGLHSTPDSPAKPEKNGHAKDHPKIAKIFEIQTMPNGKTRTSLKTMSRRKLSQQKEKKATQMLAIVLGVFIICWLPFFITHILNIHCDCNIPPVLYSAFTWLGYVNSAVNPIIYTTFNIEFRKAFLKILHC

| Structure (SMILES) | Ki (Histamine H3 receptor) [nM] | Ki (D(2) dopamine receptor) [nM] | Kd (D(1B) dopamine receptor) [nM] | pKi (D(1B) dopamine receptor) | Kd [1] [nM] | Kd [2] [nM] | pKi [2] | Kd [3] [nM] | pKi [3] | Kd [4] [nM] | pKi [4] | Ki [1] [nM] |
| --- | --- | --- | --- | --- | --- | --- | --- | --- | --- | --- | --- | --- |
| CCCCCNC(=O)/N=C(\N)NCCCc1nnc(N)s1.O=C(O)C(F)(F)F.O=C(O)C(F)(F)F | > 10000 | 9550 | 0.24 | 4.46 | 0.1 | 0.052 | < 5 | 0.25 | 5.45 | 0.08 | 4.49 |  |
| CCCCCNC(=O)/N=C(\N)NCCCc1sc(N)nc1C |  |  | 0.24 | 5.4 | 0.1 | 0.052 | < 5 | 0.25 | 5.69 | 0.08 | 5.18 | > 10000 |
| N/C(=N\C(=O)NCc1ccccc1)NCCCc1nnc(N)s1 | > 10000 | 6310 | 0.24 | 4.95 | 0.1 | 0.052 | > 5.5 | 0.25 | 6.07 | 0.08 | 4.56 |  |
| C[C@@H](NC(=O)/N=C(\N)NCCCc1ncn[nH]1)c1ccccc1 | > 10000 | > 10000 | 0.24 | 4.62 | 0.1 | 0.052 | > 5 | 0.25 | 5.72 | 0.08 | 4.29 | > 10000 |
